ChEMBL document CHEMBL4330087, “Synthesis, antimicrobial activity, attenuation of aminoglycoside resistance in MRSA, and ribosomal A-site binding of pyrene-neomycin conjugates” (Eur J Med Chem, 2019)
The source made the active and inactive calls. No cut-off for these calls is given here.

How the values were obtained:
Ribosomal RNA A-site [1] = assay: Displacement of F-NEO from Escherichia coli rRNA-A site after 10 to 20 mins by fluorescence assay relative to NEO; assay type: nucleic-acid assay; parameters: concentration or dose not given beside the values
Procedure, shortened: (§1)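 100 nM F-NEO:A-site complex in 10 mM HEPES, 50 mM NaCl, 0.04 mM EDTA, pH 7.0, mixed with ligand and incubated 10-20 min at room temperature. Fluorescence read at ex 485/em 525 nm, in duplicate. Percent binding was computed from the intensities of ligand-treated complex, complex without ligand, and complex with neomycin.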

Ribosomal RNA A-site [2] = assay: Displacement of F-NEO from human cytosolic rRNA-A site after 10 to 20 mins by fluorescence assay relative to NEO; assay type: nucleic-acid assay; parameters: concentration or dose not given beside the values; procedure, shortened: as §1
Ribosomal RNA A-site [3] = assay: Displacement of F-NEO from human mitochondrial rRNA-A site after 10 to 20 mins by fluorescence assay relative to NEO; assay type: nucleic-acid assay; parameters: concentration or dose not given beside the values; procedure, shortened: as §1
Homo sapiens [4] = species: Homo sapiens; assay: Displacement of F-NEO from human mitochondrial rRNA-A site C1410U mutant after 10 to 20 mins by fluorescence assay relative to NEO; parameters: concentration or dose not given beside the values; procedure, shortened: as §1
Homo sapiens [5] = species: Homo sapiens; assay: Displacement of F-NEO from human mitochondrial rRNA-A site A1490G mutant after 10 to 20 mins by fluorescence assay relative to NEO; procedure, shortened: as §1
Ribosomal RNA A-site [6] = assay: Displacement of F-NEO from Escherichia coli rRNA-A site after 10 to 20 mins by fluorescence assay; assay type: nucleic-acid assay
Procedure, shortened: (§2)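 A 100 nM F-NEO:A-site RNA complex in 10 mM HEPES, 50 mM NaCl, 0.04 mM EDTA, pH 7.0 was titrated with 2-fold dilutions of ligand from 20 to 0.009 μM, or from 60 or 40 μM for weaker ligands. Incubated 10-20 min at room temperature, fluorescence read at ex 485/em 525 nm. IC50 from dose-response curve fit.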

Ribosomal RNA A-site [7] = assay: Displacement of F-NEO from human cytosolic rRNA-A site after 10 to 20 mins by fluorescence assay; assay type: nucleic-acid assay; procedure, shortened: as §2
Ribosomal RNA A-site [8] = assay: Displacement of F-NEO from human mitochondrial rRNA-A site after 10 to 20 mins by fluorescence assay; assay type: nucleic-acid assay; procedure, shortened: as §2
[9] = Displacement of F-NEO from human mitochondrial rRNA-A site C1410U mutant after 10 to 20 mins by fluorescence assay; procedure, shortened: as §2
Staphylococcus aureus [10] = assay: Antibacterial activity against NEO-sensitive Staphylococcus aureus 25923 at 6.25 uM after 15 to 20 hrs by CLSI protocol based microdilution assay relative to control; assay type: functional
Procedure, shortened: (§3)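 Single-concentration screen at 6.25 μM against exponential-phase cultures, in duplicate, with NEO as reference. Enterococcus was grown in BHI broth, M. smegmatis in TS broth with 0.05% Tween 80, and all other strains in TS broth. The 1% DMSO water vehicle was added to broth (background) and culture (growth control). Incubation was 37 °C, humidified, 15-20 h. Result is percent growth inhibition.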

Staphylococcus aureus [11] = assay: Antibacterial activity against NEO-sensitive Staphylococcus aureus harboring NorA mutant at 6.25 uM after 15 to 20 hrs by CLSI protocol based microdilution assay relative to control; assay type: functional
Procedure, shortened: (§4)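 Exponential-phase cultures were exposed to 6.25 μM compound in duplicate with neomycin as reference, at 37 °C in a humidified incubator for 15-20 h. Broth and culture controls received sterile water with 1% DMSO. Percent growth inhibition was calculated against the growth and background controls.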

Staphylococcus aureus [12] = assay: Antibacterial activity against methicillin-resistant Staphylococcus aureus 33591 at 6.25 uM after 15 to 20 hrs by CLSI protocol based microdilution assay relative to control; assay type: functional; procedure, shortened: as §4
Staphylococcus aureus [13] = assay: Antibacterial activity against methicillin-resistant Staphylococcus aureus A960649 at 6.25 uM after 15 to 20 hrs by CLSI protocol based microdilution assay relative to control; assay type: functional; procedure, shortened: as §4
Staphylococcus aureus [14] = assay: Antibacterial activity against methicillin-resistant Staphylococcus aureus M0602 at 6.25 uM after 15 to 20 hrs by CLSI protocol based microdilution assay relative to control; assay type: functional; procedure, shortened: as §4
Streptococcus pyogenes = assay: Antibacterial activity against NEO-resistant Streptococcus pyogenes C203 at 6.25 uM after 15 to 20 hrs by CLSI protocol based microdilution assay relative to control; assay type: functional; procedure, shortened: as §4
Enterococcus faecalis = assay: Antibacterial activity against NEO-intermediate sensitive Enterococcus faecalis ATCC 29212 at 6.25 uM after 15 to 20 hrs by CLSI protocol based microdilution assay relative to control; assay type: functional; procedure, shortened: as §3
Enterococcus faecium = assay: Antibacterial activity against NEO-intermediate sensitive Enterococcus faecium BM4105-RF at 6.25 uM after 15 to 20 hrs by CLSI protocol based microdilution assay relative to control; assay type: functional; procedure, shortened: as §3
[15] = system: Mycolicibacterium smegmatis; assay: Antibacterial activity against NEO-sensitive Mycobacterium smegmatis at 6.25 uM after 15 to 20 hrs by CLSI protocol based microdilution assay relative to control; assay type: functional; procedure, shortened: as §3
Bacillus anthracis = assay: Antibacterial activity against NEO-sensitive Bacillus anthracis BA852 at 6.25 uM after 15 to 20 hrs by CLSI protocol based microdilution assay relative to control; assay type: functional; procedure, shortened: as §4
Listeria monocytogenes = assay: Antibacterial activity against NEO-sensitive Listeria monocytogenes ATCC 19115 at 6.25 uM after 15 to 20 hrs by CLSI protocol based microdilution assay relative to control; assay type: functional; procedure, shortened: as §3
Escherichia coli [16] = assay: Antibacterial activity against NEO-sensitive Escherichia coli ATCC 25922 at 6.25 uM after 15 to 20 hrs by CLSI protocol based microdilution assay relative to control; assay type: functional; procedure, shortened: as §3
Escherichia coli [17] = assay: Antibacterial activity against NEO-sensitive Escherichia coli harboring TolC mutant at 6.25 uM after 15 to 20 hrs by CLSI protocol based microdilution assay relative to control; assay type: functional; procedure, shortened: as §4
Acinetobacter baumannii = assay: Antibacterial activity against NEO-sensitive Acinetobacter baumannii ATCC 19606 at 6.25 uM after 15 to 20 hrs by CLSI protocol based microdilution assay relative to control; assay type: functional, ATCC 19606 = CIP 70.34 = JCM 6841; procedure, shortened: as §3
Pseudomonas aeruginosa = assay: Antibacterial activity against NEO-resistant Pseudomonas aeruginosa 27853 at 6.25 uM after 15 to 20 hrs by CLSI protocol based microdilution assay relative to control; assay type: functional; procedure, shortened: as §4
Klebsiella oxytoca = assay: Antibacterial activity against NEO-sensitive Klebsiella oxytoca HM-625 at 6.25 uM after 15 to 20 hrs by CLSI protocol based microdilution assay relative to control; assay type: functional; procedure, shortened: as §3
[18] = Antibacterial activity against NEO-sensitive Enterobacter cloacae 13047 at 6.25 uM after 15 to 20 hrs by CLSI protocol based microdilution assay relative to control; assay type: functional, Enterobacter cloacae subsp. cloacae, ATCC 13047; procedure, shortened: as §3
Klebsiella pneumoniae = assay: Antibacterial activity against Klebsiella pneumoniae NR-151410 at 6.25 uM after 15 to 20 hrs by CLSI protocol based microdilution assay relative to control; assay type: functional; procedure, shortened: as §3
[19] = Inhibition of Eis (unknown origin)
[20] = Inhibition of AAC(3)-4 (unknown origin)
[21] = Inhibition of AAC(6')-1e (unknown origin)
[22] = Inhibition of AAC(2')-1c (unknown origin)
[23] = Inhibition of APH(3')-1a (unknown origin)
[24] = Inhibition of APH(2\")-1a (unknown origin)

Row | Compound | inhibition (Ribosomal RNA A-site [1]) [%] | inhibition (Ribosomal RNA A-site [2]) [%] | inhibition (Ribosomal RNA A-site [3]) [%] | inhibition (Homo sapiens [4]) [%] | inhibition (Homo sapiens [5]) [%] | IC50 (Ribosomal RNA A-site [6]) [nM] | IC50 (Ribosomal RNA A-site [7]) [nM] | IC50 (Ribosomal RNA A-site [8]) [nM] | IC50 [9] [nM] | Activity (Staphylococcus aureus [10]) [%] | Activity (Staphylococcus aureus [11]) | Activity (Staphylococcus aureus [12]) [%] | Activity (Staphylococcus aureus [13]) [%] | Activity (Staphylococcus aureus [14]) | Activity (Streptococcus pyogenes) | Activity (Enterococcus faecalis) [%] | Activity (Enterococcus faecium) [%] | Activity [15] [%] | Activity (Bacillus anthracis) | Activity (Listeria monocytogenes) | also measured
1 | NC[C@@H]1O[C@H](O[C@H]2[C@@H](O)[C@H](O[C@@H]3[C@@H](O)[C@H](N)C[C@H](N)[C@H]3O[C@H]3O[C@H](CN)[C@@H](O)[C@H](O)[C@H]3N)O[C@@H]2CSCCNC(=S)NCCCCCCNC(=O)CCCc2ccc3ccc4cccc5ccc2c3c45)[C@H](N)[C@@H](O)[C@@H]1O | 64 | 75 | 70 | 91 | 58 | 254 | 252 | 235 | 180 | 98 | 100% | 47 | 87 | 0% | inactive | 51 | 18 | 61 | 100% | 91% | Activity (Escherichia coli [16]): 11%; Activity (Escherichia coli [17]): 100%; Activity (Acinetobacter baumannii): 8%; Activity (Pseudomonas aeruginosa): 14%; Activity (Klebsiella oxytoca): 21%; Activity [18]: 29%; Activity (Klebsiella pneumoniae): 33%; inhibition [19]: Active; inhibition [20]: Active; inhibition [21]: Active; inhibition [22]: Active; inhibition [23]: Active; inhibition [24]: Active
2 | NC[C@@H]1O[C@H](O[C@H]2[C@@H](O)[C@H](O[C@@H]3[C@@H](O)[C@H](N)C[C@H](N)[C@H]3O[C@H]3O[C@H](CN)[C@@H](O)[C@H](O)[C@H]3N)O[C@@H]2CNC(=O)CCCc2ccc3ccc4cccc5ccc2c3c45)[C@H](N)[C@@H](O)[C@@H]1O | 99 | 99 | 89 | 103 | 88 | 170 | 200 | 465 | 149 | 12 | 43% | 23 | 35 | 19% | 23% | 0 | 0 | 38 | 23% | 22% | Activity (Escherichia coli [16]): 8%; Activity (Escherichia coli [17]): 54%; Activity (Acinetobacter baumannii): 5%; Activity (Pseudomonas aeruginosa): 11%; Activity (Klebsiella oxytoca): 5%; Activity [18]: 5%; Activity (Klebsiella pneumoniae): 12%; inhibition [19]: Active; inhibition [20]: Active; inhibition [21]: Active; inhibition [22]: Active; inhibition [23]: Active; inhibition [24]: Active
3 | NC[C@@H]1O[C@H](O[C@H]2[C@@H](O)[C@H](O[C@@H]3[C@@H](O)[C@H](N)C[C@H](N)[C@H]3O[C@H]3O[C@H](CN)[C@@H](O)[C@H](O)[C@H]3N)O[C@@H]2CSCCNC(=O)CCCc2ccc3ccc4cccc5ccc2c3c45)[C@H](N)[C@@H](O)[C@@H]1O | 78 | 66 | 74 | 92 | 58 | 148 | 175 | 168 | 126 | 36 | 53% | 20 | 30 | 32% | 20% | 18 | 0 | 41 | 100% | 49% | Activity (Escherichia coli [16]): 7%; Activity (Escherichia coli [17]): 100%; Activity (Acinetobacter baumannii): 10%; Activity (Pseudomonas aeruginosa): 7%; Activity (Klebsiella oxytoca): 13%; Activity [18]: 0%; Activity (Klebsiella pneumoniae): 20%; inhibition [19]: inactive; inhibition [20]: inactive; inhibition [21]: inactive; inhibition [22]: inactive; inhibition [23]: inactive; inhibition [24]: inactive
4 | NC[C@@H]1O[C@H](O[C@H]2[C@@H](O)[C@H](O[C@@H]3[C@@H](O)[C@H](N)C[C@H](N)[C@H]3O[C@H]3O[C@H](CN)[C@@H](O)[C@H](O)[C@H]3N)O[C@@H]2CSCCNC(=O)CCc2ccc3ccc4cccc5ccc2c3c45)[C@H](N)[C@@H](O)[C@@H]1O | 88 | 91 | 88 | 86 | 65 | 191 | 204 | 211 | 147 | 29 | inactive | 16 | 19 | inactive | 35% | 10 | 26 | 29 | inactive | inactive | Activity (Escherichia coli [16]): 0%; Activity (Escherichia coli [17]): inactive; Activity (Acinetobacter baumannii): 8%; Activity (Pseudomonas aeruginosa): 10%; Activity (Klebsiella oxytoca): 14%; Activity [18]: 0%; Activity (Klebsiella pneumoniae): 18%; inhibition [19]: Active; inhibition [20]: Active; inhibition [21]: Active; inhibition [22]: Active; inhibition [23]: Active; inhibition [24]: Active
